Pf Dd2 growth: P. falciparum Dd2 growth inhibition. activity change, % at 10 µM. actives 2.3% (n = 94,000). SYBR Green, 72 h; hits give low values; in the data active means activity change below about -80%
IDH1 R132H inh: inhibitors of human IDH1 R132H | IDH1 R132H reductase, diaphorase/resazurin fluorescence, 60 min | actives 0.18% (n = 70,000) | AID 624101 | inhibition, % at 10 µM | O75874; in the data active means inhibition above about 34%;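 further: 0% = DMSO and 100% = no enzyme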
KDM4C inh: blocks human GASC-1 (KDM4C) demethylase activity; GST-KDM4C 2-372, H3K9me3 peptide, LANCE TR-FRET; inhibition, % at 12.5 µM; actives 0.15% (n = 96,000);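 active means mean replicate inhibition above about 25%, with at least 55% of replicates also reaching it, limit read from the data, passing the limit was not always enough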
Target sequence (Q9H3R0 2-372 limits assumed): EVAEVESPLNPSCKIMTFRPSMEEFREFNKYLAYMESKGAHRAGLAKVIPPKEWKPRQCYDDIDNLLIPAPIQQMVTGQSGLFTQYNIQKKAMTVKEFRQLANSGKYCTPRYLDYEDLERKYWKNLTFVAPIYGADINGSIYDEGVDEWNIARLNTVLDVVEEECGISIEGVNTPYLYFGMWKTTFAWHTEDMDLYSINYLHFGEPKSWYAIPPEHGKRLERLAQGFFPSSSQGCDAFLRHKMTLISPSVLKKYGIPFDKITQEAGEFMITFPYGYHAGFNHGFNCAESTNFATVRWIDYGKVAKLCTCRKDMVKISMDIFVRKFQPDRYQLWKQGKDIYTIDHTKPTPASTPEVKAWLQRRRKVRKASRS
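Assay system: GST-GASC-1 enzyme fragment 2-372 | Amount: 10 nM enzyme | Medium: HEPES buffer, pH 7.5, plus ascorbate | Reagent: H3K9me3 peptide substrate, Fe(II), 2-oxoglutarate | Doses: Single-point compound screen | Incubation: 30 min demethylation and 1 h detection at room temperature | Measured by: LANCE TR-FRET, excitation 340 nm, emissions 618 and 671 nm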
Tcruzi prolif: blocks T. cruzi growth in NIH3T3 culture. T. cruzi beta-gal in NIH3T3, GalScreen luminescence, 90 h. inhibition, % at 8.34 µM. actives 5.9% (n = 77,000);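 active means mean inhibition above about 93%, with at least 55% of replicates each passing it, limit read from the data, passing the limit was not always enough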
* hit, by the source's call; ? = inconclusive; . = no result given. Rows were chosen to be rich in hits. Some 5.9% of all compounds tested hit in one or more screens of this group.

SMILES | Pf Dd2 growth | IDH1 R132H inh | KDM4C inh | Tcruzi prolif
C[C@H](CO)N1C[C@H](C)[C@@H](CN(C)C(=O)Nc2ccccc2C(F)(F)F)OCc2ccccc2-c2c(n(C)c3ccccc23)C1=O | -30 | . | . | .
Cc1ccc(S(=O)(=O)Nc2ccc3c(c2)C(=O)N([C@@H](C)CO)C[C@@H](C)[C@@H](CN(C)C(=O)Nc2ccc(C(F)(F)F)cc2)OCCCC[C@H](C)O3)cc1 | -82* | . | 1 | 87
C/C=C/c1ccc([C@@H]2[C@@H](CO)N(C(=O)NCCC)[C@H]2CN(C)C(=O)CC)cc1 | 2 | . | 0 | 15
Cc1noc(C)c1S(=O)(=O)N(C)C[C@@H]1OCCCC[C@H](C)Oc2ccc(NC(=O)Nc3ccc(C(F)(F)F)cc3)cc2C(=O)N([C@H](C)CO)C[C@H]1C | -50 | -2 | -1 | 92
O=C(C[C@@H]1C[C@@H]2c3cc(NC(=O)Cc4ccncc4)ccc3O[C@@H]2[C@H](CO)O1)NCc1ccccc1 | -39 | 0 | -2 | -2
C[C@H](CO)N1C[C@H](C)[C@@H](CN(C)Cc2ccc(C(=O)Nc3ccccc3N)cc2)Oc2ccc(NC(=O)Nc3ccc(F)cc3)cc2CC1=O | -77 | -1 | 0 | 37
Cc1ccc(-c2ccc3c(c2)O[C@H](CN(C)Cc2ccccn2)[C@@H](C)CN([C@H](C)CO)S3(=O)=O)cc1 | -40 | 0 | 2 | 91
COc1ccc(CN2CC3(CCN(C(=O)c4ccccc4)CC3)c3c([nH]c4cc(OC)ccc34)[C@@H]2CO)cc1 | -88* | . | -1 | .
C[C@@H]1CN([C@@H](C)CO)C(=O)c2cc(NC(=O)CCC(F)(F)F)ccc2O[C@@H](C)CCCCO[C@@H]1CN(C)C(=O)Nc1cccc2ccccc12 | -89* | 0 | -2 | 44
OC[C@@H]1Nc2ccc(C#Cc3cccc(F)c3)cc2[C@@H]2NCC[C@H]12 | -91* | . | 2 | .
Cc1noc(C)c1S(=O)(=O)N(C)C[C@@H]1OCCCC[C@@H](C)Oc2ccc(NC(=O)Nc3ccc(C(F)(F)F)cc3)cc2C(=O)N([C@H](C)CO)C[C@H]1C | -92* | . | 0 | 96
C[C@H]1CN([C@@H](C)CO)C(=O)c2ccccc2-c2ccccc2CO[C@H]1CN(C)Cc1ccc(C(F)(F)F)cc1 | -92* | . | -2 | .
C[C@@H]1CN([C@H](C)CO)C(=O)c2cccc(NC(=O)c3ccc(-c4nccs4)cc3)c2O[C@@H]1CN(C)Cc1ccc(C(=O)Nc2ccccc2N)cc1 | -91* | . | -2 | 90
CCCN(C)C[C@@H]1Oc2cc(C#CCOC)ccc2S(=O)(=O)N([C@H](C)CO)C[C@@H]1C | -66 | 0 | -1 | 12
CCOC(=O)c1ccc(NC(=O)Cn2nc(C)c([N+](=O)[O-])c2C)cc1 | . | 0 | . | .
C[C@H](CO)N1C[C@H](C)[C@H](CN(C)Cc2ccc(-c3ccccc3)cc2)Oc2c(NC(=O)c3nc4ccccc4s3)cccc2C1=O | -47 | . | -4 | 64
C[C@@H]1CN([C@@H](C)CO)S(=O)(=O)c2ccc(-c3ccncc3)cc2O[C@@H]1CN(C)C(=O)c1cccc(F)c1 | -16 | 7 | 0 | 90
C/C=C/c1ccc2c(c1)[C@H]1[C@H](CCN1C(=O)c1cccc(F)c1)[C@H](CO)N2 | -93* | . | 0 | .
C[C@@H]1CN([C@H](C)CO)C(=O)c2cc(N(C)C)ccc2O[C@@H](C)CCCCO[C@@H]1CN(C)C | -33 | 0 | -1 | 29
COc1ccc(C#Cc2ccc([C@@H]3[C@H](CO)N4CCCCN(C(=O)Nc5ccccc5)C[C@@H]34)cc2)cc1 | -73 | . | -3 | 78
COc1cccc(S(=O)(=O)Nc2ccc3c(c2)[C@H]2C[C@H](CC(=O)N[C@@H](C)c4ccccc4)O[C@H](CO)[C@H]2O3)c1 | 13 | . | . | .
C[C@H](CO)N1C[C@H](C)[C@@H](CN(C)Cc2ccccc2)Oc2ccc(NC(=O)Nc3cccc4ccccc34)cc2CC1=O | -74 | 0 | 0 | 69
C[C@H]1CCCCO[C@H](CN(C)Cc2ccc(C(F)(F)F)cc2)[C@@H](C)CN([C@@H](C)CO)C(=O)c2cc(NC(=O)c3ccccc3)ccc2O1 | -42 | 1 | 1 | 74
CC(C)NC(=O)N(C)C[C@H]1OCCCC[C@@H](C)Oc2ccc(NC(=O)Cc3ccccc3)cc2C(=O)N([C@@H](C)CO)C[C@@H]1C | -55 | -6 | 0 | 34
C[C@H](CO)N1C[C@H](C)[C@H](CN(C)C(=O)Nc2ccc(C(F)(F)F)cc2)Oc2ccc(NC(=O)Nc3cccc4ccccc34)cc2C1=O | -83* | 0 | -1 | 88
SMILES | Pf Dd2 growth | IDH1 R132H inh | KDM4C inh | Tcruzi prolif
COc1ccc(S(=O)(=O)N(C)C[C@@H]2OCCCC[C@H](C)Oc3ccc(NC(=O)c4ccccc4)cc3C(=O)N([C@H](C)CO)C[C@H]2C)cc1 | -83* | . | -2 | 61
Cc1ccc(S(=O)(=O)N(C)C[C@@H]2OCCCC[C@H](C)Oc3ccc(NS(=O)(=O)c4ccc(Cl)cc4)cc3C(=O)N([C@H](C)CO)C[C@H]2C)cc1 | -50 | -2 | 1 | 91
COc1cccc(-c2cnc3c(c2)C(=O)N([C@H](C)CO)C[C@H](C)[C@H](CN(C)S(=O)(=O)c2ccc(C#N)cc2)O3)c1 | -20 | -13 | -3 | -6
C[C@@H]1CN([C@@H](C)CO)C(=O)c2cc(NC(=O)CCC(F)(F)F)ccc2O[C@@H](C)CCCCO[C@H]1CN(C)C(=O)Nc1cccc2ccccc12 | -85* | 1 | 1 | 60
C[C@H]1CN([C@@H](C)CO)S(=O)(=O)c2ccc(/C=C/c3ccccc3)cc2O[C@H]1CN(C)C(=O)c1ccccc1 | ? | -9 | -2 | 125*
C[C@@H]1CN([C@H](C)CO)C(=O)c2cc(NC(=O)Nc3ccc(C(F)(F)F)cc3)ccc2O[C@@H]1CN(C)Cc1ccncc1 | 4 | 0 | 0 | .
Cc1noc(C)c1NC(=O)N1C[C@H](O)COC[C@@H]2O[C@@H](CC(=O)NCC3CC3)CC[C@H]21 | . | . | -1 | -51
C[C@H]1CN([C@@H](C)CO)C(=O)c2c(c3ccccc3n2C)-c2ccccc2CO[C@H]1CN(C)Cc1ccc(-c2ccccc2)cc1 | -88* | . | -1 | .
C[C@@H]1CN([C@@H](C)CO)C(=O)c2cc(NC(=O)CCCN(C)C)ccc2O[C@@H](C)CCCCO[C@@H]1CN(C)Cc1ccc(C(F)(F)F)cc1 | -80 | . | 0 | -70
C[C@H]1CN([C@@H](C)CO)C(=O)c2cc(NC(=O)Nc3cccc4ccccc34)ccc2O[C@H]1CN(C)Cc1ccc(-c2ccccc2)cc1 | -12 | -1 | -4 | 81
COc1ccc(CN2C[C@H](C)[C@@H](OC)CN(C)C(=O)c3ccc(NC(=O)c4nc5ccccc5s4)cc3OC[C@@H]2C)cc1 | -90* | 0 | -3 | 93
N[C@H]1CC[C@H](CCn2cc(C3CC3)nn2)O[C@@H]1CO | 9 | . | 31* | .
C[C@@H]1CN([C@@H](C)CO)C(=O)Cc2cc(NC(=O)CCC(F)(F)F)ccc2O[C@@H]1CN(C)C(=O)Nc1ccccc1 | -1 | 1 | 1 | 17
C[C@H](CO)N1C[C@H](C)[C@@H](CN(C)Cc2ccc(-c3ccccc3)cc2)Oc2c(NC(=O)CCCCCC(=O)Nc3ccccc3N)cccc2C1=O | -87* | 0 | -1 | .
C[C@@H]1CCCCO[C@@H](CN(C)C(=O)Nc2ccccc2)[C@H](C)CN([C@@H](C)CO)C(=O)c2cc(NC(=O)Cc3ccccc3)ccc2O1 | -26 | 1 | -1 | -28

Screens (PubChem BioAssay)
